According to ChEMBL document CHEMBL3085714 (J Med Chem, 2013):

Tests used:
[1] = target: T1, Mitogen-activated protein kinase 14 (Homo sapiens, UniProt Q16539); experiment: Competitive inhibition of p38alpha MAP kinase (unknown origin) in presence of 100 uM ATP
[2] = target: T1, Mitogen-activated protein kinase 14; experiment: Inhibition of p38alpha MAP kinase in human whole blood assessed as inhibition of LPS-induced TNFalpha release by ELISA
[3] = target: T1, Mitogen-activated protein kinase 14; experiment: Inhibition of p38alpha MAP kinase in human whole blood assessed as inhibition of LPS-induced TNFalpha release at 100 uM by ELISA
[4] = Metabolic stability in human/rat liver microsomes at 1 mg/ml after 180 mins by LC/MS analysis; type: ADME, Microsome; conditions: read-out: Stability
Procedure, shortened: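 Rat and human liver microsomes were incubated with microsomal protein standardized to 1 mg/mL. Aliquots were withdrawn immediately after reaction start and at 10, 20, 40, 60, 120 and 180 min, then analysed by LC-MS.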

[5] = target: T1, Mitogen-activated protein kinase 14; experiment: Competitive inhibition of p38alpha MAP kinase (unknown origin) at 10 uM in presence of 100 uM ATP
Mus musculus [6] = organism: Mus musculus; experiment: Metabolic stability in C57BL/6 mouse assessed as M-734 metabolite level in blood after 72 hrs by LC-MS/MS analysis; type: ADME, organism-based
Mus musculus [7] = organism: Mus musculus; experiment: Metabolic stability in C57BL/6 mouse assessed as M-732 metabolite level in blood after 72 hrs by LC-MS/MS analysis; type: ADME, organism-based
Mus musculus [8] = organism: Mus musculus; experiment: Metabolic stability in C57BL/6 mouse assessed as M-605 metabolite level in blood after 72 hrs by LC-MS/MS analysis; type: ADME, organism-based
Mus musculus [9] = organism: Mus musculus; experiment: Metabolic stability in C57BL/6 mouse assessed as M-603 metabolite level in blood after 72 hrs by LC-MS/MS analysis; type: ADME, organism-based
Mus musculus [10] = experiment: Terminal elimination rate in C57BL/6 mouse at 10 mg/kg, po; type: ADME, organism-based; set-up: dose 10 mg/kg, route oral; conditions: in vivo
[11] = AUC (0 to infinity) in C57BL/6 mouse at 10 mg/kg, po; type: ADME, organism-based; set-up: time infinity, dose 10 mg/kg, route oral; conditions: plasma
Procedure, shortened: (§1)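 Male Black 6 C57 mice were dosed orally at 10 mg/kg. Plasma was sampled for up to 72 h postdose. Parent drug was quantified by LC-MS/MS after derivatization with 4-pyridinylboronic acid (70 °C, 40 min). Parameters came from noncompartmental analysis of mean plasma concentration–time profiles.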

[12] = AUC (0 to t) in C57BL/6 mouse at 10 mg/kg, po; type: ADME, organism-based; set-up: dose 10 mg/kg, route oral; conditions: plasma; procedure, shortened: as §1
Mus musculus [13] = experiment: Half life in C57BL/6 mouse at 10 mg/kg, po; type: ADME, organism-based; set-up: dose 10 mg/kg, route oral; conditions: in vivo; procedure, shortened: as §1
[14] = Tmax in C57BL/6 mouse at 10 mg/kg, po; type: ADME, organism-based; set-up: dose 10 mg/kg, route oral; conditions: in vivo
[15] = Cmax in C57BL/6 mouse at 10 mg/kg, po; type: ADME, organism-based; set-up: dose 10 mg/kg, route oral; conditions: in vivo; procedure, shortened: as §1
Liver microsome [16] = experiment: Metabolic stability in female human liver microsomes; type: ADME
Procedure, shortened: (§2)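 Pooled liver microsomes, male and female, from rat and human were incubated separately. Time–concentration profiles of metabolite formation were followed by LC-MS. Incubations were run in triplicate and reported as mean ± SEM.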

Liver microsome [17] = experiment: Metabolic stability in male human liver microsomes; type: ADME; procedure, shortened: as §2
Liver microsome [18] = experiment: Metabolic stability in female rat liver microsomes; type: ADME; procedure, shortened: as §2
Liver microsome [19] = experiment: Metabolic stability in male rat liver microsomes; type: ADME; procedure, shortened: as §2

T1 sequence (Q16539 whole entry): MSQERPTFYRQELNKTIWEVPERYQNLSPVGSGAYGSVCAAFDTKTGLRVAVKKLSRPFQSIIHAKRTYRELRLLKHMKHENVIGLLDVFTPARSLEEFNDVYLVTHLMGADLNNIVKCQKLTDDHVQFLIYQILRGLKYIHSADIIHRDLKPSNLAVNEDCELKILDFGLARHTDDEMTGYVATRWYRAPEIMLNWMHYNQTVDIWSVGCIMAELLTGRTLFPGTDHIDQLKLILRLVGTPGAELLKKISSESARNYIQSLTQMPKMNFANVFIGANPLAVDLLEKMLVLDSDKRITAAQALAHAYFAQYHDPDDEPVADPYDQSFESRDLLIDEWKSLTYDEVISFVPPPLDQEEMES

SMILES	IC50 [1] [nM]	IC50 [2] [nM]	further results
Nc1ccccc1Nc1ccc2c(c1)OCc1ccc(OCCN3CCOCC3)cc1C2=O	107	490	–
O=C1c2ccc(Nc3ccc(F)cc3F)cc2CCc2ccc(OC[C@@H](O)CO)cc21	–	–	remaining at 3 h [4]: 100%
Nc1ccc2c(c1)C(=O)c1ccc(Nc3ccc(F)cc3N)cc1OC2	151	1170	–
CC1(C)OC[C@@H](COc2cccc3c2COc2cc(Nc4ccc(F)cc4F)ccc2C3=O)O1	563	–	inhibition [3]: 48.6%
O=C1c2cc(O)ccc2COc2cc(Nc3ccc(F)cc3F)ccc21	122	1850	–
O=C1c2ccc(OCCC3CCOCC3)cc2COc2cc(Nc3ccc(F)cc3F)ccc21	557	–	–
Nc1ccc2c(c1)C(=O)c1ccc(Oc3ccc(F)cc3F)cc1OC2	763	–	–
O=C1c2cc(OCCC3CCCCC3)ccc2COc2cc(Nc3ccc(F)cc3F)ccc21	–	18600	inhibition [5]: 41.3%
Nc1ccc2c(c1)C(=O)c1ccc(Nc3ccc(F)cc3)cc1OC2	103	5700	–
Nc1ccccc1Nc1ccc2c(c1)OCc1cc(OCCN3CCOCC3)ccc1C2=O	147	58700	–
COc1cccc2c1C(=O)c1ccc(Nc3ccc(F)cc3F)cc1OC2	280	–	–
Cc1cc(F)ccc1Nc1ccc2c(c1)OCc1cc(OCCN3CCOCC3)ccc1C2=O	160	–	–
O=c1c2ccccc2ccc2cc(Nc3ccc(F)cc3F)ccc12	4200	–	–
CC1(C)OC[C@@H](COc2ccc3c(c2)C(=O)c2ccc(Nc4ccc(F)cc4F)cc2OC3)O1	207	1440	–
Nc1cccc(Nc2ccc3c(c2)OCc2ccc(OCCN4CCOCC4)cc2C3=O)c1	146	684	–
O=C1c2ccc(Nc3ccc(F)cc3F)cc2OCc2c(OCCC3CCOCC3)cccc21	571	–	–
O=C1c2ccc(Nc3ccc(F)cc3F)cc2OCc2cccc(OC[C@@H](O)CO)c21	> 10000	–	–
Nc1ccc2c(c1)C(=O)c1ccc(Nc3ccccc3F)cc1OC2	111	4540	–
CC1(C)OC[C@@H](COc2ccc3c(c2)COc2cc(Nc4ccc(F)cc4F)ccc2C3=O)O1	665	91200	–
O=C1c2ccc(Nc3ccc(F)cc3F)cc2OCc2cccc(OC[C@H](O)CO)c21	> 10000	–	–
COc1ccc2c(c1)COc1cc(Nc3ccc(F)cc3F)ccc1C2=O	218	–	–
COc1ccc2c(c1)C(=O)c1ccc(Nc3ccc(F)cc3F)cc1OC2	115	4710	–
CC1(C)OC[C@@H](CCOc2ccc3c(c2)COc2cc(Nc4ccc(F)cc4F)ccc2C3=O)O1	516	–	–
O=C1c2ccccc2COc2cc(Nc3ccc(F)cc3F)ccc21	–	22000	–
O=C1c2cc(NCCN3CCOCC3)ccc2COc2cc(Oc3ccc(F)cc3F)ccc21	819	–	–
Nc1cccc(Nc2ccc3c(c2)OCc2ccc(N)cc2C3=O)c1	651	2430	–
CCN(CC)CCOc1ccc2c(c1)C(=O)c1ccc(Nc3ccc(F)cc3F)cc1OC2	101	1060	–
COc1ccc2c(c1)COc1cc(Nc3ccccc3N)ccc1C2=O	132	71800	–
CC1(C)OC[C@H](COc2cccc3c2COc2cc(Nc4ccc(F)cc4F)ccc2C3=O)O1	481	–	inhibition [3]: 42.4%
Nc1ccc2c(c1)C(=O)c1ccc(Nc3ccccc3N)cc1OC2	205	683	–

Now from value to molecule, other results behind:

IC50 [1] [nM]	IC50 [2] [nM]	SMILES	further results
48	1300	CC1(C)OC[C@H](COc2ccc3c(c2)C(=O)c2ccc(Nc4ccc(F)cc4F)cc2OC3)O1	–
22	–	CC(=O)OCCOc1ccc2c(c1)C(=O)c1ccc(Nc3ccc(F)cc3F)cc1OC2	–
63	–	COc1cccc2c1COc1cc(Nc3ccc(F)cc3F)ccc1C2=O	inhibition [3]: 44.7%
21	429	O=C1c2cc(OCCN3CCOCC3)ccc2COc2cc(Nc3ccc(F)cc3F)ccc21	–
1.8	287	Cc1cc(F)c(NC(=O)c2ccsc2)cc1Nc1ccc2c(c1)OCc1ccc(OC[C@H]3COC(C)(C)O3)cc1C2=O	–
20	588	O=C1c2cc(OCCO)ccc2COc2cc(Nc3ccc(F)cc3F)ccc21	–
33	71800	O=C1c2ccc(OCCN3CCOCC3)cc2COc2cc(Nc3ccc(F)cc3F)ccc21	–
10	–	O=C(Nc1ccc(F)c(Nc2ccc3c(c2)OCc2c(OCCN4CCOCC4)cccc2C3=O)c1)c1ccccc1	inhibition [3]: 39%
25	90400	O=C1c2ccc(Nc3ccc(F)cc3F)cc2OCc2c(OC[C@@H](O)CO)cccc21	–
27	28200	O=C1c2ccc(OC[C@@H](O)CO)cc2COc2cc(Nc3ccc(F)cc3F)ccc21	–
3	1560	O=C(Nc1ccc(F)c(Nc2ccc3c(c2)OCc2ccc(OCCN4CCOCC4)cc2C3=O)c1)c1ccccc1	–
8	631	O=C1c2cc(OCCCO)ccc2COc2cc(Nc3ccc(F)cc3F)ccc21	–
14	233	O=C1c2cc(OC[C@H](O)CO)ccc2COc2cc(Nc3ccc(F)cc3F)ccc21	Stability (Mus musculus [6]): Unstable; Stability (Mus musculus [7]): Unstable; Stability (Mus musculus [8]): Unstable; Stability (Mus musculus [9]): Unstable; Kel (Mus musculus [10]): 0.0243 h⁻¹; AUC(0-inf) [11]: 6990 ng·h/mL; AUC(0-t) [12]: 6590 ng·h/mL; t1/2 (Mus musculus [13]): 3.95 h; Tmax [14]: 1 h; Cmax [15]: 627 ng/mL
87	–	COc1cccc2c1COc1cc(Nc3ccc(F)cc3N)ccc1C2=O	–
17	–	O=C(Nc1cc(Nc2ccc3c(c2)OCc2cc(OCCN4CCOCC4)ccc2C3=O)ccc1F)c1ccccc1	inhibition [3]: 36%
61	591	O=C1c2cc(OC[C@@H](O)CO)ccc2COc2cc(Nc3ccc(F)cc3F)ccc21	–
79	364	O=C1c2cc(OCCC3CCOCC3)ccc2COc2cc(Nc3ccc(F)cc3F)ccc21	–
53	38100	CN(C)CCOc1ccc2c(c1)COc1cc(Nc3ccc(F)cc3F)ccc1C2=O	–

IC50 [1] [nM]	IC50 [2] [nM]	SMILES	further results
41	94800	Nc1cc(F)ccc1Nc1ccc2c(c1)OCc1cc(OCCN3CCOCC3)ccc1C2=O	–
19	583	O=C1c2ccc(Nc3ccc(F)cc3F)cc2CCc2ccc(OCCO)cc21	remaining at 3 h [4]: 86%
28	1100	O=C1c2cc(NCCN3CCOCC3)ccc2COc2cc(Nc3ccc(F)cc3F)ccc21	–
42	–	O=C1c2ccc(Nc3ccc(F)cc3F)cc2OCc2c(OC[C@H](O)CO)cccc21	inhibition [3]: 48.5%
49	1250	O=C1c2ccc(Nc3ccc(F)cc3F)cc2CCc2ccc(O)cc21	remaining at 3 h [4]: 70%
85	–	Cc1ccccc1Nc1ccc2c(c1)OCc1cc(OCCN3CCOCC3)ccc1C2=O	inhibition [3]: 30.3%
94	–	COc1cccc2c1COc1cc(Nc3ccccc3N)ccc1C2=O	–
95	1910	O=C1c2ccccc2CCc2cc(Nc3ccc(F)cc3F)ccc21	Stability (Liver microsome [16]): Unstable; Stability (Liver microsome [17]): Unstable; Stability (Liver microsome [18]): Unstable; Stability (Liver microsome [19]): Unstable; remaining at 3 h [4]: 43%
72	–	Nc1cc(F)ccc1Nc1ccc2c(c1)OCc1c(OCCN3CCOCC3)cccc1C2=O	inhibition [3]: 38.8%
21	37900	O=C1c2ccc(OCC[C@@H](O)CO)cc2COc2cc(Nc3ccc(F)cc3F)ccc21	–
74	7810	Nc1ccc2c(c1)C(=O)c1ccc(Nc3cc(F)c(F)cc3F)cc1OC2	–
13	–	O=C1c2ccc(Nc3ccc(F)cc3F)cc2CCc2ccc(OCCCO)cc21	remaining at 3 h [4]: 90%
43	1940	Nc1ccc2c(c1)C(=O)c1ccc(Nc3ccc(F)cc3F)cc1OC2	–
34	–	O=C1c2ccc(Nc3ccc(F)cc3F)cc2OCc2c(OCCN3CCOCC3)cccc21	inhibition [3]: 32.2%
25	51400	O=C(Nc1cccc(Nc2ccc3c(c2)OCc2c(OCCN4CCOCC4)cccc2C3=O)c1)c1ccoc1	–
1.7	148	Cc1cc(F)c(NC(=O)c2ccsc2)cc1Nc1ccc2c(c1)OCc1ccc(OCCN3CCOCC3)cc1C2=O	–
44	1650	COc1ccc2c(c1)C(=O)c1ccc(Nc3ccc(F)cc3F)cc1CC2	remaining at 3 h [4]: 85%
